Assay [1] in a line: inhibitors of TNFa-induced NFkB p65 translocation, primary screen, imaging, HUVEC, MLSMR starter and 10KST1 sets (AID 438;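 active = inhibition above 20% together with a positive visual image hit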;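 also: compound added about 3h40 before a 20 min TNFalpha stimulation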;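 as to inhibition: signal is the nuclear over cytoplasmic p65 intensity ratio per well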). Particulars: HUVEC TNFa-induced p65 nuclear translocation; cell count: measured here: nuclei count (cytotoxicity indicator), at 2.08 µM; inhibition: at 2 µM, stronger effect = higher value, 0% TNFa-plus-vehicle, 100% no-TNFa wells.
Assay [2] can be described thus: inhibitors of E-selectin induction by TNFa, primary screen, imaging, HUVEC, immunofluorescence, MLSMR starter and 10KST1 sets (AID 487).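 As to inhibition: signal is fraction of cell area covered by stained E-selectin grains.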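 As to nuclei count: 100% = median nuclei count of all wells on the same plate.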 As to conditions: HUVEC TNFalpha-induced E-selectin immunofluorescence imaging, at 2 µM; inhibition: stronger effect = higher value; nuclei count: measured here: cell number, toxicity.
Assay [3] can be described thus: DUSP6 inhibitors restoring Erk phosphorylation by chemical complementation, primary imaging in DUSP6-transfected HeLa (AID 609;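 active = compounds giving at least 50% inhibition in the cell-based MKP-3 phosphatase rescue imaging test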;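 as to inhibition: phospho-Erk level distribution per well compared with pooled transfected vehicle control wells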). Particulars: HeLa MKP-3 transfected, phospho-Erk imaging KS statistic, at 10 µM, cells stimulated with TPA for 15 min.
Assay [4] concerns the target Dual specificity protein phosphatase 6 (Homo sapiens) (UniProt Q16828). The description is as above. Particulars: HeLa MKP-3 transfected, phospho-Erk imaging KS statistic; at 10 µM; stronger effect = higher value; cells stimulated with TPA for 15 min.
Assay [5] concerns the target Voltage-gated potassium channel subunit beta-2 (Rattus norvegicus) (UniProt P62483). As to the kind of experiment: KvBeta enzyme negative modulators, primary screen, biochemical, NADPH fluorescence (AID 622;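 active = fluorescence slope higher than the sample average by over 3 SD, cut at about -0.22 in these data, passing the limit was not always enough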;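 also: slope of raw intensity against log time taken from 70 to 1610 s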). Particulars: recombinant KvBeta, 4-cyanobenzaldehyde reduction, at 10 µM, stronger effect = higher value.
The target is the same in assay [6]. As to the kind of experiment: KvBeta positive modulators, primary screen, biochemical, NADPH fluorescence (AID 623;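 active = NADPH fluorescence slope more negative than the mean of all samples by about 3 SD, 99.7% confidence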;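 also: fluorescence intensity change per second fitted from 20 to 320 s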). Particulars: Recombinant KvBeta, NADPH fluorescence decrease slope, 10 min; at 10 µM; stronger effect = lower value.
Assay [7] deals with Alpha-2C adrenergic receptor (Homo sapiens) (UniProt P18825). Nature of the assay: modulators of alpha2C/GIRK thallium flux, primary screen, cell-based, HEK293 alpha2C/GIRK1/2 (AID 624;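 active = fluorescence slope after compound addition differing from the mean of all screened samples at 99.7% confidence, in either direction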;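 also: slope of fluorescence ratio to pre-addition baseline per second over 15 to 24 s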). Particulars: thallium flux BTC fluorescence, at 10 µM, actives lie on both sides.
Sequence of Alpha-2C adrenergic receptor (Homo sapiens) (P18825 whole entry, looked up): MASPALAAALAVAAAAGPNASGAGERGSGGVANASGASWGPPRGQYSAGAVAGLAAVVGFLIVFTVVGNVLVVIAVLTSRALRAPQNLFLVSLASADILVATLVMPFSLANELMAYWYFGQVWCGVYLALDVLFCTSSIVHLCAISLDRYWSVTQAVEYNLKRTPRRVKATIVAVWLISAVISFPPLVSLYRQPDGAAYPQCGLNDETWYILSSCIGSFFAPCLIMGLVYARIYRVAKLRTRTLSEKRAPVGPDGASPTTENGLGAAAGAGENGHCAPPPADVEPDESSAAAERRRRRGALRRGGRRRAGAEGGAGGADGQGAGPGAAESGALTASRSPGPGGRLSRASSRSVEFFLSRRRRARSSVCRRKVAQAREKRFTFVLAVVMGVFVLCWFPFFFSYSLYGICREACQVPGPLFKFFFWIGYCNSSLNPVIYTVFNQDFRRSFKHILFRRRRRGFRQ
The nature of assay [8]: inhibitors of larval lipid processing in zebrafish, primary screen, whole organism, PED6 fluorescence, gall bladder and intestine (AID 686;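 active = a full or partial loss of lipid-probe fluorescence in the fish gall bladder, intestine or both, judged by eye; inactive = no fluorescence loss, or compound toxic to the fish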;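 also: signal comes from phospholipase A2 cleavage of quenched PED6 carried via bile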). Particulars: Zebrafish larvae PED6 lipid processing, fluorescence scoring; screened at 20 µM (by protocol). Put shortly: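 Doses: 20 µM single dose. Test system: live zebrafish larvae aged 5-7 days, whole organism. Quantity: five larvae per well. Measured by: By-eye fluorescence microscopy. Reagent: ingested quenched lipid PED6 at 100 nM. Read-out: visual per-well fluorescence inhibition score. Times: overnight exposure of larvae to compound plus PED6.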

Assay [9] is described as follows: inhibitors of Chlamydomonas gravitaxis, primary screen, whole organism, Chlamydomonas reinhardtii, WT vs cilia-less mutant, absorbance, 96-well (AID 463189;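 active = inhibition at or above 50% relative to wild type and mutant plate controls; inactive = inhibition below 50%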;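 also: 0% = wild type cc124 cells in DMSO and 100% = ciliumless bld1 mutant cells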). As to conditions: OD600 absorbance, 2 days, at 10 µM, stronger effect = higher value.
Where [10] appears, read: measured here: cell density z-score.
Setting [11] is: measured here: nuclear c-Myc green intensity z-score.
Where [12] appears, read: measured here: nuclear pErk red intensity z-score, stronger effect = higher value.

Active and inactive are the calls of the source.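 The calls were made as follows, unless noted: active = visually confirmed hit in the image check and inhibition above 20%; inconclusive = visually confirmed hit but inhibition not above 20%; inactive = no visual hit in the image check.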

The text below walks through data of PubChem BioAssay.

Sequence of Dual specificity protein phosphatase 6 (Homo sapiens) (Q16828 whole entry, looked up): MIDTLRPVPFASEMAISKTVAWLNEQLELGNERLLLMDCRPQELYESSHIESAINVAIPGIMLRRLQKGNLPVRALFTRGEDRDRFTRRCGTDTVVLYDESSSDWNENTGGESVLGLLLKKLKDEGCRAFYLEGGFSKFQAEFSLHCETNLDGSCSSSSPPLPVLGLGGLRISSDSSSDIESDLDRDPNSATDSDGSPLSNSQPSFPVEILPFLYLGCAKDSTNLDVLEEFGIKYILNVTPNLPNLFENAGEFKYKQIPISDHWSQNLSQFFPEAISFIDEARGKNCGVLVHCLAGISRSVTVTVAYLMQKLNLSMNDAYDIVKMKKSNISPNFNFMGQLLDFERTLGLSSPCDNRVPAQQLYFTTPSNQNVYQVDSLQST
Sequence of Voltage-gated potassium channel subunit beta-2 (Rattus norvegicus) (P62483 whole entry, looked up): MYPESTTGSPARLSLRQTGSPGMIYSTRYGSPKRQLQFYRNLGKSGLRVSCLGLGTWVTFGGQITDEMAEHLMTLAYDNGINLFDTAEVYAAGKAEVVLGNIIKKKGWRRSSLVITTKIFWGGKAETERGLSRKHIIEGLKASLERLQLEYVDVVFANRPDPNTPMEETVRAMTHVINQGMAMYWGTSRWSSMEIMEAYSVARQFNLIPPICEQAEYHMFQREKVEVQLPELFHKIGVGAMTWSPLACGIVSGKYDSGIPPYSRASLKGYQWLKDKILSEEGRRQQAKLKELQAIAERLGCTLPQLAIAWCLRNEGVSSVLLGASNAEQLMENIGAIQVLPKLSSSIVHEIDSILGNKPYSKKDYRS

Regarding `O=C(O)CC(C(=O)N(c1ccccc1)c1ccccc1)N1CCOCC1` (centres undefined), the cell count in [1] came to 498. Besides, the inhibition in assay [1] is -4.7% (inactive); in assay [2], -103% (inactive); in assay [4] it was -7.01% (inactive); in assay [9], -20.4% (inactive). The nuclei count in assay [2] worked out at 118%. Further, the z-score in assay [3] (setting [10]) is -1.14; in assay [3] (setting [11]), 0.849; in assay [3] (setting [12]) it was 1.75. Also, in [5], the fluorescence slope is -0.576 (inactive). Moreover, in [6], the NADPH fluorescence slope is -4e-05 (inactive). The slope in assay [7] is 0.00573 (inactive). Moreover, the result in assay [8] was inactive.
As for `CN(C)CCCN1C(=O)C(O)=C(C(=O)c2cc3ccccc3o2)C1c1ccccn1` (centres undefined), the cell count in [1] was found to be 511. Also, the inhibition in assay [1] was -3.3% (inactive); in assay [2] it was -212% (inactive); in [4] it was 12.3% (inactive); in assay [9] it was -5.31% (inactive). In addition, the nuclei count in assay [2] is 137%. The z-score is 2.7 in assay [3] (setting [10]), -1.21 in assay [3] (setting [11]) and -1.13 in assay [3] (setting [12]). The fluorescence slope in assay [5] is -0.525 (inactive). Moreover, in [6], the NADPH fluorescence slope was -4.7e-05 (inactive). For the same compound, in [7], the slope was 0.00446 (inactive). The compound was called inactive in assay [8].
For the compound `CCCc1nnc(NC(=O)c2c(O)c3c([nH]c2=O)CCCC3)s1`, in assay [1], the cell count stood at 312. For the same compound, the inhibition in assay [1] was -15.5% (inactive); in assay [2], -42.9% (inactive); in assay [4], 17.5% (inactive); in [9], 14% (inactive). The same compound had a nuclei count in assay [2] of 134%. For the same compound, the z-score is -0.253 in [3] (setting [10]), -0.454 in assay [3] (setting [11]) and -0.547 in [3] (setting [12]). Further, the fluorescence slope in assay [5] is -0.423 (inactive). In [6], the NADPH fluorescence slope is -3.6e-05 (inactive). Also, the slope in [7] is 0.00662 (inactive). Also, the result in [8] was inactive.
For the compound `Cn1c(SCC(=O)NCc2ccccc2)nc2ccccc21`, in [1], the cell count turned out to be 325. Further, the inhibition in [1] is 1.6% (inactive); in [2], -60.9% (inactive); in assay [4], 3.66% (inactive); in assay [9], 26.1% (inactive). This compound had a nuclei count in assay [2] of 79.7%. In addition, the z-score in [3] (setting [10]) was 0.441; in [3] (setting [11]) it was 2.21; in assay [3] (setting [12]), -0.441. In addition, the fluorescence slope in [5] is -0.364 (inactive). Further, the NADPH fluorescence slope in assay [6] was -2.1e-05 (inactive). Further, in assay [7], the slope is 0.00569 (inactive). For the same compound, in assay [8], the outcome was “inactive; toxic”.
With `COc1ccc2[nH]c(C)c(C(=O)CN3CCc4cc(OC)c(OC)cc4C3)c2c1`, the cell count in assay [1] is 520. Moreover, the inhibition was 3.2% (inactive) in assay [1], 7.5% (inactive) in assay [2], -8.76% (inactive) in [4] and 22.2% (inactive) in assay [9]. Besides, in assay [2], the nuclei count is 117%. The values for the z-score in assay [3] (setting [10]), in assay [3] (setting [11]) and in [3] (setting [12]) were -1.28, 1.53 and -1.2, respectively. For the same compound, the fluorescence slope in assay [5] was -0.205 (inactive). Also, in [6], the NADPH fluorescence slope was -2e-05 (inactive). Also, the slope in [7] was 0.00464 (inactive). Besides, the call in [8] was inactive.
Regarding `NC(=O)CSc1c[nH]c2ccccc12`, the cell count in assay [1] turned out to be 640. The inhibition was -5.5% (inactive) in assay [1], 73.3% (inactive) in assay [2], 17% (inactive) in assay [4] and 31.3% (inactive) in [9]. This compound also returned a nuclei count in assay [2] of 169%. Moreover, the z-score in assay [3] (setting [10]) was -1.08; in assay [3] (setting [11]), 0.978; in assay [3] (setting [12]) it was -1.28. For the same compound, the fluorescence slope in assay [5] is -0.497 (inactive). The NADPH fluorescence slope in assay [6] was -4.9e-05 (inactive). The slope in assay [7] is 0.00438 (inactive). In assay [8], the call was inactive.
As to `COc1ccc(-c2oc3ncn4nc(Cc5ccccc5)nc4c3c2-c2ccc(OC)cc2)cc1`, in assay [1], the cell count was found to be 561. Moreover, the inhibition in [1] is -7.8% (inactive); in assay [2], -106% (inactive); in [4], -6.06% (inactive); in assay [9], -5.31% (inactive). This compound also came in with a nuclei count in assay [2] of 175%. Moreover, the figures for the z-score in assay [3] (setting [10]), in [3] (setting [11]) and in [3] (setting [12]) were 0.18, 0.751 and 0.443, respectively. Further, the fluorescence slope in assay [5] is -0.319 (inactive). For the same compound, the NADPH fluorescence slope in assay [6] is -1.7e-05 (inactive). The slope in [7] was 0.0116 (inactive). Further, the compound was called inactive in assay [8].
As to `O=C(Oc1ccccc1N1C(=O)CCC1=O)c1ccco1`, in assay [1], the cell count came to 545. Moreover, the inhibition is 4.9% (inactive) in [1], -119% (inactive) in assay [2], 3.5% (inactive) in assay [4] and -13.9% (inactive) in assay [9]. Besides, in assay [2], the nuclei count amounted to 118%. Further, the z-score in assay [3] (setting [10]) is 0.222; in [3] (setting [11]), -0.0545; in assay [3] (setting [12]), 0.413. Besides, the fluorescence slope in assay [5] was -0.557 (inactive). Besides, the NADPH fluorescence slope in assay [6] was -6.4e-05 (inactive). Further, in [7], the slope is 0.0069 (inactive). Moreover, the compound was classed as inactive in [8].
Regarding `CCC1(C)Cc2c(sc3c2c(=O)n(C)c2nnc(SCc4ccccc4)n32)CO1` (centres undefined), the cell count in assay [1] turned out to be 584. Also, the inhibition in assay [1] was 1.3% (inactive); in [2], -171% (inactive); in assay [4], 3.56% (inactive); in [9], 16.4% (inactive). Further, the nuclei count in [2] is 156%. In addition, the z-score in assay [3] (setting [10]) is -0.0769; in assay [3] (setting [11]), -0.7; in assay [3] (setting [12]) it was -1.21. In addition, the fluorescence slope in assay [5] was -0.286 (inactive). The NADPH fluorescence slope in assay [6] was -6.4e-06 (inactive). Besides, the slope in assay [7] was 0.00603 (inactive). Also, the outcome in [8] was inactive.
As to `CCCCCCC(=O)N1CCN(c2cc3c(cc2F)c(=O)c(C(=O)O)cn3CC)CC1`, the cell count in assay [1] came to 402. Further, the inhibition is 6% (inactive) in assay [1], -166% (inactive) in [2], 6.04% (inactive) in assay [4] and 4.18% (inactive) in [9]. The same compound displayed a nuclei count in [2] of 224%. For the same compound, the values for the z-score in assay [3] (setting [10]), in [3] (setting [11]) and in assay [3] (setting [12]) were -1.36, 0.0882 and 0.161, respectively. Further, the fluorescence slope in assay [5] is -0.0683 (inactive). For the same compound, in assay [6], the NADPH fluorescence slope was -1.7e-05 (inactive). Besides, the slope in assay [7] was 0.0054 (inactive). In addition, the result in assay [8] was inactive.
Take `Cc1ccc(CC2CC(=O)N(c3ccc4c(c3)OCCO4)C2=O)cc1` (centres undefined): the cell count in assay [1] is 482. Besides, the inhibition in assay [1] is -11% (inactive); in assay [2], -17.8% (inactive); in assay [4], 15.1% (inactive); in [9], 25.7% (inactive). The compound also registered a nuclei count in [2] of 129%. Moreover, the results for the z-score in assay [3] (setting [10]), in [3] (setting [11]) and in [3] (setting [12]) were 1.49, -1.24 and 0.443, respectively. The fluorescence slope in assay [5] is -0.513 (inactive). The NADPH fluorescence slope in assay [6] was -0.000111 (inactive). Moreover, the slope in [7] was 0.00446 (inactive). For the same compound, the call in assay [8] was inactive.
With `N#Cc1ccc(-c2ccco2)nc1SCC(=O)c1ccc(Cl)cc1`, in [1], the cell count worked out at 431. In addition, the inhibition in assay [1] is 0% (inactive); in assay [2], -80.7% (inactive); in assay [4], 7.83% (inactive); in assay [9], -1.61% (inactive). Further, the nuclei count in [2] stood at 138%. Further, the results for the z-score in assay [3] (setting [10]), in assay [3] (setting [11]) and in assay [3] (setting [12]) were -1.49, -0.417 and 1.23, respectively. Besides, in assay [5], the fluorescence slope is -0.288 (inactive). The NADPH fluorescence slope in [6] is -2.9e-05 (inactive). The slope in assay [7] was 0.00718 (inactive). In assay [8], the result was inactive.
Turning to `Cn1nccc1C(=O)Nc1ccccc1C(=O)O`, in [1], the cell count came out at 640. The inhibition in assay [1] is -1.2% (inactive); in assay [2], 16% (inactive); in assay [4], 11.4% (inactive); in [9], 15.5% (inactive). Further, the nuclei count in assay [2] is 170%. In addition, the z-score in assay [3] (setting [10]) is 1.93; in assay [3] (setting [11]) it was -0.909; in assay [3] (setting [12]), -0.448. Further, the fluorescence slope in assay [5] was -0.449 (inactive). Besides, the NADPH fluorescence slope in [6] is -0.000369 (inactive). For the same compound, the slope in assay [7] was 0.00518 (inactive). In assay [8], the compound was called inactive.

One may read the inhibition as the relative decrease from the control value, in per cent.
